Measured values pooled from the literature.
Compare with care: the assays were run in different laboratories.
Effect on: cell growth or viability

| SMILES | cell line | assay | conditions | IC50 |
| --- | --- | --- | --- | --- |
| CC(=O)c1cccc(N=Nc2c(C(=O)O)cc(O)c(O)c2O)c1 | PANC-1 | MTT |  | 9.2 µM |
| Nc1nc(Nc2ccc3c(c2)CC[C@@H](N2CCCC2)CC3)nn1-c1cc2c(nn1)-c1ccccc1CCC2 | OCI-AML-3 | trypan blue | 72 h | 2.9 µM |
| Cc1cc(Oc2ccc(NC(=O)c3sc(-c4ccccc4)nc3C)cc2)c2nncn2n1 | L02 | MTT |  | > 50 µM |
| O=C(O)/C=C/c1ccc(O)cc1 | PANC-1 | MTT |  | > 50 µM |
| COCCCOc1ccnc(COc2ccc(NC(=O)Nc3ccc(F)cc3)cc2)c1C | L02 | MTT | 72 h | > 100 µM |
| CO[C@H]1/C=C\C=C(/C)C(=O)NC2=C(c3ccccc3)C(=O)C(NCCN(C)C)=C(C[C@@H](C)C[C@H](OC)[C@H](O)[C@@H](C)/C=C(\C)[C@@H]1OC(N)=O)C2=O | ARPE-19 | MTT |  | 8.2 µM |
| Cc1ccc(S(=O)(=O)N(C)CC(=O)N(Cc2ccc(C3CCCCC3)cc2)c2ccc(C(=O)O)c(O)c2)cc1 | OCI-AML2 |  |  | 35.9 µM |
| CCN1C(=O)N(c2c(F)c(OC)cc(OC)c2F)Cc2cnc3[nH]c(CN4CCOCC4)cc3c21 | Li-7 | ATP luminescence | 96 h | 0.054 µM |
| CC(C)[C@H](N)C(=O)N1CCC[C@H]1B(O)O | OCI-AML2 | ATP luminescence | 48 h | 0.08 µM |
| COCCCOc1ccnc(COc2ccc(NC(=O)Nc3cccc(C(F)(F)F)c3)cc2)c1C | L02 | MTT | 72 h | > 100 µM |
| COC1=C2C[C@@H](C)C[C@H](OC)[C@H](O)[C@@H](C)/C=C(\C)[C@H](OC(N)=O)[C@@H](OC)/C=C\C=C(/C)C(=O)NC(=CC1=O)C2=O | ARPE-19 | MTT |  | 0.1 µM |
| O=c1[nH]cc(F)c(=O)[nH]1 | human Lymphocyte |  | 72 h | 18 µM |
| COc1c(C)cnc(COc2ccc(NC(=O)Nc3ccc(Cl)c(C(F)(F)F)c3)cc2)c1C | L02 | MTT | 72 h | > 100 µM |
| CCn1c(=O)c(-c2ccc(-c3cncs3)cc2Cl)cc2cnc(Nc3ccc(N4CCN(C)CC4)cc3)nc21 | PANC-1 | MTT | 24 h | 14.1 µM |
| Cc1cc(Oc2ccc(NC(=O)c3cnn(-c4ccc(Cl)cc4)c3C(F)(F)F)cc2F)c2nncn2n1 | L02 | MTT |  | > 50 µM |
| CCOc1cc(OCC)cc(C(=O)O[C@@H]2CN3Cc4c(cc5c(c4OC)OCO5)[C@@]24C=C[C@H](OC)C[C@@H]34)c1 | PANC-1 | WST-1 |  | 8.3 µM |
| Cc1cc(Oc2ccc(NC(=O)c3cnn(-c4ccc(Cl)cc4)c3C(F)(F)F)cc2F)n2ncnc2n1 | L02 | MTT |  | > 50 µM |
| Cc1c(OCC(F)(F)F)ccnc1COc1ccc(NC(=O)Nc2ccc(F)cc2)cc1 | L02 | MTT | 72 h | > 100 µM |

| SMILES | cell line | assay | conditions | IC50 |
| --- | --- | --- | --- | --- |
| Cc1cc(Oc2ccc(NC(=O)c3sc(-c4ccccn4)nc3C)cc2F)n2ncnc2n1 | L02 | MTT |  | > 50 µM |
| CC[C@@H](C)[C@H](N)C(=O)N1Cc2ccccc2C1 | OCI-AML2 | ATP luminescence | 48 h | 1.44 µM |
| COc1cc2c(Oc3ccc(NC(=O)C4(C(=O)Nc5ccc(F)cc5)CC4)cc3F)ccnc2cc1OCCCN1CCOCC1 | L02 | MTT |  | > 50 µM |
| C=CCNC1=C2C[C@@H](C)C[C@H](OC)[C@H](O)[C@@H](C)/C=C(\C)[C@H](OC(N)=O)[C@@H](OC)/C=C\C=C(/C)C(=O)NC(=CC1=O)C2=O | ARPE-19 | MTT |  | 1 µM |
| COc1c(C)cnc(COc2ccc(NC(=O)Nc3ccc(F)cc3)cc2)c1C | L02 | MTT | 72 h | > 100 µM |
| c1cnc2c(c1)ccc1cccnc12 | L02 | MTT | 48 h | > 50 µM |
| Cc1cc(Oc2ccc(NC(=O)c3cc(-c4cccs4)no3)cc2F)n2ncnc2n1 | L02 | MTT |  | > 50 µM |
| Oc1ccc(Nc2nc(-c3ccc(Cl)cc3)cs2)cc1 | WM-115 | MTS | 72 h | 11.7 µM |
| COCCCOc1ccnc(COc2ccc(NC(=O)Nc3cc(F)cc(F)c3)cc2)c1C | L02 | MTT | 72 h | > 100 µM |
| Cc1ccc2c(Cl)cc(Cl)c(O)c2n1 | L02 | MTT | 48 h | > 100 µM |
| C#CCSc1nc(Sc2nnnn2-c2ccccc2)c2nnn(Cc3ccc(OC)cc3)c2n1 | OCI-AML-3 | MTS | 6 days | 4.72 µM |
| O=C(N/N=C/c1c(O)ccc2ccccc12)c1cc(-c2ccc3ccccc3c2)n[nH]1 | WM-115 | MTS | 24 h | 9.7 µM |
| COc1cc(-c2ncn(/C=C\C(=O)OC(C)C)n2)cc(C(F)(F)F)c1 | OCI-AML2 |  | 72 h | 0.017 µM |
| Cc1c(OCC(F)(F)F)ccnc1COc1ccc(NC(=O)Nc2cccc(C(F)(F)F)c2)cc1 | L02 | MTT | 72 h | > 100 µM |
| C=C(C)C(=O)Nc1ccc(-c2c(-c3ccc(Oc4nccc(C)n4)c(F)c3)c3c(N)ncnc3n2C)cc1 | Li-7 | ATP luminescence | 96 h | > 10 µM |
| c1ccc(-c2ccccn2)nc1 | L02 | MTT | 48 h | > 50 µM |
| COCCCOc1ccnc(COc2ccc(NC(=O)Nc3ccc(OC)cc3)cc2)c1C | L02 | MTT | 72 h | > 100 µM |
